Reference: ChEMBL document CHEMBL1123190, “Synthesis and biological evaluation of cyclic analogues of 1-carnitine as potential agents in the treatment of myocardial ischemia” (J Med Chem, 1986)
Where “and” joins values, the source holds several entries; their conditions need not be identical. Identical values can stand only once.

Target: T1, Mitochondrial carnitine/acylcarnitine carrier protein (Rattus norvegicus) (UniProt P97521)
T1 sequence (whole entry): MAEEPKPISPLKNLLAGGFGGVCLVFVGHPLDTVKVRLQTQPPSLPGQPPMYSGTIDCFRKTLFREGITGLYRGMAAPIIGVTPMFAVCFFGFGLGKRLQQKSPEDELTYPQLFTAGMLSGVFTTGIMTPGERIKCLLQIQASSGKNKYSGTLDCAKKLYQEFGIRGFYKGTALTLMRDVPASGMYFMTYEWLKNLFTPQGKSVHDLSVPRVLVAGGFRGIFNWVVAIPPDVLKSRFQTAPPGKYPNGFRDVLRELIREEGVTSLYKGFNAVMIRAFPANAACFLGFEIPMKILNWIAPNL
Assay: Affinity of compound towards the carnitine/acylcarnitine translocase was determined by monitoring the efflux of [14C]L-carnitine from isolated rat heart mitochondria
Procedure, shortened: (§1)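 Isolated rat heart mitochondria (differential centrifugation) in 200 mM D-mannitol/50 mM Tris-HCl pH 7.4 with rotenone, oligomycin and antimycin A were loaded with l-carnitine plus [14C]-l-carnitine for 3 min at 28 °C, then washed. Compound at 3 or 50 mM, or water control, was added; efflux ran 1 min on ice and was quenched with mersalyl. Supernatant was scintillation-counted, and % efflux was calculated against control and total radioactivity. Mean of three.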

Compound | Experimental DPM
C[N+]1(C)CCC[C@H]1C(=O)[O-] | 5570
CCCCCCCCCCCCCCCC(=O)OC(CN)CC(=O)O (stereo not given) | 3470
O=C(O)[C@@H]1CCCN1 | 5050
CCCCCCCCCCCCCCCC(=O)O[C@@H]1C[C@@H](C(=O)O)[N+](C)(C)C1 | 5890 and 8870
NCC(O)CC(=O)O (stereo not given) | 4220
O=C(O)C1CCCNC1 (stereo not given) | 4130
O=C(O)[C@@H]1C[C@@H](O)CN1 | 5350
O=C(O)C1CCCCN1 (stereo not given) | 4280

Target: T1, Mitochondrial carnitine/acylcarnitine carrier protein (Rattus norvegicus)
Assay: Affinity of compound towards the carnitine/acylcarnitine translocase was determined by monitoring the efflux of [14C]L-carnitine from isolated rat heart mitochondria at 3 mM conc.
Procedure, shortened: as §1

Compound | Experimental DPM | Total DPM | Trans [%]
C[N+]1(C)CCCC(C(=O)O)C1 (stereo not given) | 4030 | 10900 | 0
C[N+]1(C)CCC[C@H]1C(=O)[O-] | – | 12200 | 3.17
C[N+]1(C)C[C@H](O)C[C@H]1C(=O)O | 4930 | 12200 | 3.16
C[N+](C)(C)CC(O)CC(=O)[O-] (stereo not given) | 11800 | 12200 | 94.2
C[N+]1(C)CCCCC1C(=O)O (stereo not given) | 3850 | 10900 | 0
C[N+](C)(C)[C@@H]1CCCC[C@H]1C(=O)O | 4170 | 10900 | 0
